For series [1], the target named is T1, MAP/microtubule affinity-regulating kinase 4 (Homo sapiens, UniProt Q96L34).
T1 sequence (Q96L34 whole entry): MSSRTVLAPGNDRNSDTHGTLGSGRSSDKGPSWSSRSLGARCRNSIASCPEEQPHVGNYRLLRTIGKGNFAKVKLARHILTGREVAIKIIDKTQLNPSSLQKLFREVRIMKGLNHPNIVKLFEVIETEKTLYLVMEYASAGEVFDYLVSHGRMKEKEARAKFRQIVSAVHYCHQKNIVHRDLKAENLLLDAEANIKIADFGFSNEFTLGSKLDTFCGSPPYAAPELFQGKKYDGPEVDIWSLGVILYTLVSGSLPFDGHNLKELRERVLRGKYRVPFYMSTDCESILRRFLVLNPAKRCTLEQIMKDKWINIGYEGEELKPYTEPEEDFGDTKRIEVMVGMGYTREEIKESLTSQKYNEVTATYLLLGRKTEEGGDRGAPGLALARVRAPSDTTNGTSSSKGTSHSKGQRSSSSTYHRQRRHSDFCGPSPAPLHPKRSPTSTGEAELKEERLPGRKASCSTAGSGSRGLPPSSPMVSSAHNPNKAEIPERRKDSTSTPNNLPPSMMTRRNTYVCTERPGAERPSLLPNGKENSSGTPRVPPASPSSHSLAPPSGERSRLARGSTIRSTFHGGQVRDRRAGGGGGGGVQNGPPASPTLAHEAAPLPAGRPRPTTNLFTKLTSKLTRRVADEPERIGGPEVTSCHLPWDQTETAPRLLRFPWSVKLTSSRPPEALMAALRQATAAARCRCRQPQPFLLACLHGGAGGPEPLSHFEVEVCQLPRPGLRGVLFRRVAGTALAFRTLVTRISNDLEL
Briefly: Displacement of tracer K5 from NLuc fused MARK4 (unknown origin) expressed in HEK293 cells by NanoBRET assay. The class given is cell-based. In general terms: In BRET a luciferase serves as donor, and the signal depends on an acceptor being close.

For series [2], the target named is Serine/threonine-protein kinase 32B (Homo sapiens, UniProt Q9NY57). Briefly: Inhibition of full length recombinant human YANK2 using casein as substrate incubated for 120 mins in presence of [gamma-33P-ATP] by radiometric scintillation assay. The method in brief: (§1)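 Eurofins radiometric enzymatic assay with ATP at Km for each kinase. IC50 was derived from a 9-point dose–response curve run in duplicate.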
Sequence of Serine/threonine-protein kinase 32B (Q9NY57 whole entry): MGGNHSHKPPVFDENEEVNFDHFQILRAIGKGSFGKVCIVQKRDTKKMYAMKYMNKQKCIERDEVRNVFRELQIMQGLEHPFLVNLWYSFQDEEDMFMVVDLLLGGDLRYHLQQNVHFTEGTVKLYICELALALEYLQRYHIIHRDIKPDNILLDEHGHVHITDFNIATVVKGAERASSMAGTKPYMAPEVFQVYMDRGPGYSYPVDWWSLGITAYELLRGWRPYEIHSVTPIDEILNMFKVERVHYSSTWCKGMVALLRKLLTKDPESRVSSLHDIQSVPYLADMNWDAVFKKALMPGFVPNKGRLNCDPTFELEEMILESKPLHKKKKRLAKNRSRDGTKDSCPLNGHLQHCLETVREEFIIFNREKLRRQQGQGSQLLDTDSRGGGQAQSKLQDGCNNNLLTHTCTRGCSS

A short description of series [3]: Kinetic solubility of compound in PBS at pH 7.4 incubated for 24 hrs by chemiluminscent nitrogen detection method. The format is physicochemical. Conditions: buffer, pH 7.4, 24 h. The method in brief: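 Filtrates were quantified by total chemiluminescent nitrogen determination against a calibration curve, with correction for background nitrogen from DMSO and medium.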

The target in series [4] is MAP kinase-interacting serine/threonine-protein kinase 2 (Homo sapiens, UniProt Q9HBH9). Briefly: Inhibition of full length recombinant human MKNK2 using myelin basic protein as substrate incubated for 40 mins in presence of [gamma-33P-ATP] by radiometric scintillation assay. The method in brief: (§2)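 Eurofins radiometric kinase assay run at ATP equal to Km for each kinase. 9-point dose–response in duplicate gives the IC50.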
Sequence of MAP kinase-interacting serine/threonine-protein kinase 2 (Q9HBH9 whole entry): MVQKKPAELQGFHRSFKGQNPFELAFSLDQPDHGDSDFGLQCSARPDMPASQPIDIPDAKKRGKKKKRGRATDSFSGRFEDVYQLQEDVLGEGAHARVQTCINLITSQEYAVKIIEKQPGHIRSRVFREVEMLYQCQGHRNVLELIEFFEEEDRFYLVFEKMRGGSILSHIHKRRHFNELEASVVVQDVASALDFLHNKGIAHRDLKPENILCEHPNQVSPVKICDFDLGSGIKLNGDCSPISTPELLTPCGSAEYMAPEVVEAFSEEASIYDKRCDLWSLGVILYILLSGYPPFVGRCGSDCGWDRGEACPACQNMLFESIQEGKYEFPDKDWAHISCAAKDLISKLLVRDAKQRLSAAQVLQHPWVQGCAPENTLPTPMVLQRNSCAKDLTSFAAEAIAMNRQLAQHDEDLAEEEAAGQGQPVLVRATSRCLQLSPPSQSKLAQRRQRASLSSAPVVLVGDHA

In series [5] the target is MAP/microtubule affinity-regulating kinase 3 (Homo sapiens, UniProt P27448). Briefly: Displacement of tracer K9 from NLuc fused MARK3 (unknown origin) expressed in HEK293 cells by NanoBRET assay. The format is cell-based.
Sequence of MAP/microtubule affinity-regulating kinase 3 (P27448 whole entry, the tested form may be a part): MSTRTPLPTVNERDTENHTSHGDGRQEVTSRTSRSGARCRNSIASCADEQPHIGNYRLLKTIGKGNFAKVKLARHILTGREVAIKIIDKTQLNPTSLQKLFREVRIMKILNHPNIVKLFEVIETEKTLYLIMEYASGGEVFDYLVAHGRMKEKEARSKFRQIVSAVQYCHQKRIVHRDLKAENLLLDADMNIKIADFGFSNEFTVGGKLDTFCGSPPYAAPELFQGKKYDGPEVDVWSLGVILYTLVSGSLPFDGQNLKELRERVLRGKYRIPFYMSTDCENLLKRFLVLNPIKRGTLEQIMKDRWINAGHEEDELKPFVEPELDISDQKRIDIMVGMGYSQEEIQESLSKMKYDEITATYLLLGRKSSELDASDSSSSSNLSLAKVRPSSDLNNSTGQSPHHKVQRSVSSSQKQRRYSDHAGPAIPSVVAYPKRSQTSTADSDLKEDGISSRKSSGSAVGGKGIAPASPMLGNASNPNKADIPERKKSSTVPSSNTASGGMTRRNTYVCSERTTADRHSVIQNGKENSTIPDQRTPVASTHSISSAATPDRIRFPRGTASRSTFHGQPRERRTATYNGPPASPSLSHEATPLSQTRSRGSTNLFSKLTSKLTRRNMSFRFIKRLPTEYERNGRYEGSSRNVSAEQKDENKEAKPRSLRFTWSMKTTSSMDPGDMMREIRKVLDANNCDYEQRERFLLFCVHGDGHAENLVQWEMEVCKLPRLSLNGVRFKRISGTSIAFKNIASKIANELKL
The nature of series [6]: Effective permeability in PBS at 7.4 incubated for 5 hrs by PAMPA analysis. The class given is ADME. The following applies: pH 7.4, 5 h. The method in brief: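 PAMPA: DMSO stocks were diluted in PBS pH 7.4 and placed in the donor compartment, with PBS pH 7.4 in the acceptor, for 5 h. Both compartments were quantified by CLND against a calibration curve, with background nitrogen correction. Effective permeability was calculated from donor and acceptor concentrations using measured rather than assumed solubility.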

In series [7] the target is T2, Serine/threonine-protein kinase TBK1 (Homo sapiens, UniProt Q9UHD2).
T2 sequence (Q9UHD2 whole entry): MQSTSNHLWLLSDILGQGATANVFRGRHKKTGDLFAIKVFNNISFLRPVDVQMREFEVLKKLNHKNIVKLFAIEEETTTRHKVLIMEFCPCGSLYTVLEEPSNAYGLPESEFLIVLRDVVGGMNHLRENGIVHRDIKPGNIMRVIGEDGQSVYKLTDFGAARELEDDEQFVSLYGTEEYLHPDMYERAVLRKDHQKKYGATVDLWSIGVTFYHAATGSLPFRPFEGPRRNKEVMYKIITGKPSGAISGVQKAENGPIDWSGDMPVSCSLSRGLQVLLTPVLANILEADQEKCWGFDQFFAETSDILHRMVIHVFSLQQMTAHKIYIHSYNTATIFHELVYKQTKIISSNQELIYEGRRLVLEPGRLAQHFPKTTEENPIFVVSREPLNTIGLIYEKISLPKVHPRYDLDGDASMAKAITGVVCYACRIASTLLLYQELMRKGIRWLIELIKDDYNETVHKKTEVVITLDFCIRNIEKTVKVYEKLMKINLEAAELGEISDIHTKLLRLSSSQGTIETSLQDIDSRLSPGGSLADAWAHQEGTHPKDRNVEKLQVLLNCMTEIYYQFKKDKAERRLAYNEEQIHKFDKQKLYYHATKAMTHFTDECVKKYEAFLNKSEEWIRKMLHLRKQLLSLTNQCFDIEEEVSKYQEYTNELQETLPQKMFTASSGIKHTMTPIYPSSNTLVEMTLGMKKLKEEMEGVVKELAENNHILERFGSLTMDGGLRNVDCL
The experiment in a line: Displacement of tracer K5 from NLuc fused TBK1 (unknown origin) expressed in HEK293 cells by NanoBRET assay. The class given is cell-based. The method in brief:
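HEK293 cells grown in DMEM with 10% FBS at 37 °C, 5% CO2. NanoBRET assay run in dose–response per manufacturer's protocol with tracer K-5 at 0.5 μM. SEM calculated for assays run more than once.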

In series [8] the target is T3, Serine/threonine-protein kinase 17A (Homo sapiens, UniProt Q9UEE5).
T3 sequence (Q9UEE5 whole entry): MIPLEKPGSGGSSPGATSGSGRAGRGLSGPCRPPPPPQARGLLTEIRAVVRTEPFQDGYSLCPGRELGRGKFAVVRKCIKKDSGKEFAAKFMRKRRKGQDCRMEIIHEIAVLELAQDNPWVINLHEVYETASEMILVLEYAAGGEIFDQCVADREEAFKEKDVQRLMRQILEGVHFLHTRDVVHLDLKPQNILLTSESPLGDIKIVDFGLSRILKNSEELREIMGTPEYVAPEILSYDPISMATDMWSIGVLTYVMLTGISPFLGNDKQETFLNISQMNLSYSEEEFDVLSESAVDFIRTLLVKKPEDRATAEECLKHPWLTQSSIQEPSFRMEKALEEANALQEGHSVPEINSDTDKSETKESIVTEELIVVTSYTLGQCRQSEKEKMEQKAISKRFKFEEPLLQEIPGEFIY
The experiment in a line: Displacement of tracer K9 from NLuc fused DRAK1 (unknown origin) expressed in HEK293 cells by NanoBRET assay. The class given is cell-based.

In series [9] the target is T4, Serine/threonine-protein kinase 17B (Homo sapiens) (UniProt O94768).
T4 sequence (whole entry): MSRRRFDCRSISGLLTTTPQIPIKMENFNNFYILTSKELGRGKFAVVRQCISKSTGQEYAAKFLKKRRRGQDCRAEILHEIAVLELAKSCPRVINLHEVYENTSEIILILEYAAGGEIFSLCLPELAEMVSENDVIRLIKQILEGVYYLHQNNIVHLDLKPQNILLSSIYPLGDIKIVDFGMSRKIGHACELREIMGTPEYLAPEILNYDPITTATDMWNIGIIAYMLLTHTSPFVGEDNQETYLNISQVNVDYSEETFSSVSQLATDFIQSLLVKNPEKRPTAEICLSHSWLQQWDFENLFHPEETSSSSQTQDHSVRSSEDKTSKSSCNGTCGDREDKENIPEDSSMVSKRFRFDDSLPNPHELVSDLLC
The experiment in a line: Inhibition of full length recombinant human DRAK2 using KKRPQRRYSNVF as substrate at 1 uM incubated for 120 mins in presence of [gamma-33P-ATP] by radiometric scintillation assay relative to control. The method in brief: (§3)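 Eurofins radiometric kinase assay with ATP at Km for each kinase. Compound was tested at a single 1 μM concentration in duplicate, and the result is reported as percent of control.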

Series [10] addresses T5, Non-receptor tyrosine-protein kinase TYK2 (Homo sapiens, UniProt P29597). The experiment in a line: Inhibition of human TYK2 (875 to end residues) using GGMEDIYFEFMGGKKK as substrate measured after 40 mins in presence of [gamma33P]ATP by radiometric scintillation counting method. The method in brief:
as §1

For series [11], the target named is Serine/threonine-protein kinase SIK2 (Homo sapiens, UniProt Q9H0K1). The experiment in a line: Inhibition of recombinant human SIK2 (1 to 276 residues) using KKKVSRSGLYRSPSMPENLNRPR as substrate measured after 40 mins in presence of [gamma33P]ATP by radiometric scintillation counting method. The method in brief:
as §2

Series [12] addresses T3, Serine/threonine-protein kinase 17A. The experiment in a line: Inhibition of recombinant human DRAK1 using KKLNRTLSFAEPG as substrate after 40 mins in presence of [gamma-33ATP] by scintillation counting based radiometry assay. The method in brief:
as §2

Series [13] addresses Serine/threonine-protein kinase 17B (Homo sapiens, UniProt O94768). Briefly: Inhibition of recombinant human DRAK2 using KKRPQRRYSNVF as substrate after 120 mins in presence of [gamma-33ATP] by scintillation counting based radiometry assay. The method in brief:
as §1

Series [14] concerns the target AP2-associated protein kinase 1 (Homo sapiens, UniProt Q2M2I8). Briefly: Inhibition of human AAK1 using peptide as substrate incubated for 120 mins in presence of [gamma-33ATP] by scintillation counting based radiometry assay. The method in brief:
as §2

Series [15] addresses BMP-2-inducible protein kinase (Homo sapiens, UniProt Q9NSY1). Briefly: Residual activity of human BMP2K at 1 uM using peptide as substrate incubated for 120 mins in presence of [gamma-33P-ATP] by radiometric scintillation assay relative to control.
Series [16] has as its target Tyrosine-protein kinase JAK2 (Homo sapiens) (UniProt O60674). Briefly: Inhibition of recombinant human JAK2 (808 to end residues) using KTFCGTPEYLAPEVRREPRILSEEEQEMFRDFDYIADWC as substrate at 1 uM incubated for 40 mins in presence of [gamma-33P-ATP] by radiometric scintillation assay relative to control. The method in brief: as §3
Series [17] deals with T6, Macrophage colony-stimulating factor 1 receptor (Homo sapiens, UniProt P07333). Briefly: Inhibition of recombinant human FMS (538 to end residues) using KKKSPGEYVNIEFG as substrate measured after 40 mins in presence of [gamma33P]ATP by radiometric scintillation counting method. The method in brief: as §2
T6 sequence (P07333 whole entry, the tested form may be a part): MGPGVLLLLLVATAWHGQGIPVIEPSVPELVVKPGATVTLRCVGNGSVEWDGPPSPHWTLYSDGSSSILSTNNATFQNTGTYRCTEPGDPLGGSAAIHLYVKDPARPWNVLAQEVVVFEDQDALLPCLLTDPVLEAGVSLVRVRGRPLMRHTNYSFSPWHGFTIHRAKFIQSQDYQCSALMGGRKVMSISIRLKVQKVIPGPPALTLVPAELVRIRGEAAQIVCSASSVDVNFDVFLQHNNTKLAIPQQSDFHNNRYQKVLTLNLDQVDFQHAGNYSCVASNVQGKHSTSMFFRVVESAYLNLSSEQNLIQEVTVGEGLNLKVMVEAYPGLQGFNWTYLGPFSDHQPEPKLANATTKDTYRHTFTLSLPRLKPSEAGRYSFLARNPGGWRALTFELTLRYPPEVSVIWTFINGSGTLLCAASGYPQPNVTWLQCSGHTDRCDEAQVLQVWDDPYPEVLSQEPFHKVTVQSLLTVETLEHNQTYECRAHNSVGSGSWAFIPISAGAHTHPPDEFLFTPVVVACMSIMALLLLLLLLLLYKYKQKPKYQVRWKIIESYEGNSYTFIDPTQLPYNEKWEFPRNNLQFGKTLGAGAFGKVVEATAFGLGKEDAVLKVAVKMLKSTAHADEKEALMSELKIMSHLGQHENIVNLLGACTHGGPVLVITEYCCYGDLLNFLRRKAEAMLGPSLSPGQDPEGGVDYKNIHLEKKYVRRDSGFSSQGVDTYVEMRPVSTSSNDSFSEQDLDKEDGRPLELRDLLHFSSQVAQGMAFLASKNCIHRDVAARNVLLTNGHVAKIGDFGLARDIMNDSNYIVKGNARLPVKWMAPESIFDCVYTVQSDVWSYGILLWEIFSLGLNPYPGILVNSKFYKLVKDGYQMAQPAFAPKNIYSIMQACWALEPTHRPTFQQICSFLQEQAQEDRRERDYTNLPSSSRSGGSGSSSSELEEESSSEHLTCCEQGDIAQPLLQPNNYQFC
Series [18] deals with T5, Non-receptor tyrosine-protein kinase TYK2. The experiment in a line: Inhibition of NanoLuc-fused TYK2 (unknown origin) expressed in HEK293 cells incubated for 2 hrs by NanoBRET assay. The format is cell-based. The method in brief:
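Cellular NanoBRET target-engagement assays were run by Carna Biosciences to the manufacturer's protocol. Dose–response was in singlicate, with compounds tested at concentrations up to 10 μM.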

The nature of series [19]: Inhibition of human TTBK1 (1 to 479 residues) using Casein as substrate measured after 40 mins in presence of [gamma33P]ATP by scintillation counting method. The method in brief: as §2
Series [20] deals with Receptor tyrosine-protein kinase erbB-2 (Homo sapiens, UniProt P04626). The experiment in a line: Inhibition of recombinant human ERBB2 (676 to 1255 residues) using poly(Glu:Tyr) as substrate incubated for 40 mins in presence of [gamma-33P-ATP] by radiometric scintillation assay. The method in brief: as §1
Series [21] addresses T6, Macrophage colony-stimulating factor 1 receptor. Briefly: Inhibition of NanoLuc-fused CSF1R (unknown origin) expressed in HEK293 cells incubated for 2 hrs by NanoBRET assay. The format is cell-based.

The structures appear in SMILES notation.

T5 sequence (P29597 whole entry): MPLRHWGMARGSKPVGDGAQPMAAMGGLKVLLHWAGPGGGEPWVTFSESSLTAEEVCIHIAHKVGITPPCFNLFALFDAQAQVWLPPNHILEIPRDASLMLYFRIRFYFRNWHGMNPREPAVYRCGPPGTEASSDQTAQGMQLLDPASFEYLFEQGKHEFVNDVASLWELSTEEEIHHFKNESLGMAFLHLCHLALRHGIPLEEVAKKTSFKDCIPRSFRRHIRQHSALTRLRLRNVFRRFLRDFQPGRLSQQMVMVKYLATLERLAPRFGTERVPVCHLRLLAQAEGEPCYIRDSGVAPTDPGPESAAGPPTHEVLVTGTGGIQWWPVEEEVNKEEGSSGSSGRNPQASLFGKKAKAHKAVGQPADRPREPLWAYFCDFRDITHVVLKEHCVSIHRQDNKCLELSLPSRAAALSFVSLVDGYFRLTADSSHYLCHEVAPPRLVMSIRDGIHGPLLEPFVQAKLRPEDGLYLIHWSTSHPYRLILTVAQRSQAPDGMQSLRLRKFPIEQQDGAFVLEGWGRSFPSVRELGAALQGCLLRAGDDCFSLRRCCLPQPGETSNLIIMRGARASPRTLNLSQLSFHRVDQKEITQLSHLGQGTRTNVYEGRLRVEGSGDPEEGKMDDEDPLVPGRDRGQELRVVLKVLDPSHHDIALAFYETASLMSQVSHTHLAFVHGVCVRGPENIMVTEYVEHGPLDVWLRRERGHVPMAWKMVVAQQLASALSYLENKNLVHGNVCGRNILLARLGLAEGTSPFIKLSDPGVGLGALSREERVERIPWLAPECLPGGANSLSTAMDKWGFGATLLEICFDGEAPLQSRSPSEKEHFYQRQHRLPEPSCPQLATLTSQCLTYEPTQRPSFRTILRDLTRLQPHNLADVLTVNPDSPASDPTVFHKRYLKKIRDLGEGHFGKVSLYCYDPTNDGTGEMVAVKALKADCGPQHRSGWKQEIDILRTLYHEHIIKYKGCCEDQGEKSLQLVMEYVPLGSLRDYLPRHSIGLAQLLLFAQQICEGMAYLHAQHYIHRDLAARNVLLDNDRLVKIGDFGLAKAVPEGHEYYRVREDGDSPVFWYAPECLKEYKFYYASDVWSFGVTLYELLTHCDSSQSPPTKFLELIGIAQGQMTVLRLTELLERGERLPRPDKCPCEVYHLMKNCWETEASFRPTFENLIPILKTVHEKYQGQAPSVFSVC
Sequence of Tyrosine-protein kinase JAK2 (Homo sapiens) (O60674 whole entry): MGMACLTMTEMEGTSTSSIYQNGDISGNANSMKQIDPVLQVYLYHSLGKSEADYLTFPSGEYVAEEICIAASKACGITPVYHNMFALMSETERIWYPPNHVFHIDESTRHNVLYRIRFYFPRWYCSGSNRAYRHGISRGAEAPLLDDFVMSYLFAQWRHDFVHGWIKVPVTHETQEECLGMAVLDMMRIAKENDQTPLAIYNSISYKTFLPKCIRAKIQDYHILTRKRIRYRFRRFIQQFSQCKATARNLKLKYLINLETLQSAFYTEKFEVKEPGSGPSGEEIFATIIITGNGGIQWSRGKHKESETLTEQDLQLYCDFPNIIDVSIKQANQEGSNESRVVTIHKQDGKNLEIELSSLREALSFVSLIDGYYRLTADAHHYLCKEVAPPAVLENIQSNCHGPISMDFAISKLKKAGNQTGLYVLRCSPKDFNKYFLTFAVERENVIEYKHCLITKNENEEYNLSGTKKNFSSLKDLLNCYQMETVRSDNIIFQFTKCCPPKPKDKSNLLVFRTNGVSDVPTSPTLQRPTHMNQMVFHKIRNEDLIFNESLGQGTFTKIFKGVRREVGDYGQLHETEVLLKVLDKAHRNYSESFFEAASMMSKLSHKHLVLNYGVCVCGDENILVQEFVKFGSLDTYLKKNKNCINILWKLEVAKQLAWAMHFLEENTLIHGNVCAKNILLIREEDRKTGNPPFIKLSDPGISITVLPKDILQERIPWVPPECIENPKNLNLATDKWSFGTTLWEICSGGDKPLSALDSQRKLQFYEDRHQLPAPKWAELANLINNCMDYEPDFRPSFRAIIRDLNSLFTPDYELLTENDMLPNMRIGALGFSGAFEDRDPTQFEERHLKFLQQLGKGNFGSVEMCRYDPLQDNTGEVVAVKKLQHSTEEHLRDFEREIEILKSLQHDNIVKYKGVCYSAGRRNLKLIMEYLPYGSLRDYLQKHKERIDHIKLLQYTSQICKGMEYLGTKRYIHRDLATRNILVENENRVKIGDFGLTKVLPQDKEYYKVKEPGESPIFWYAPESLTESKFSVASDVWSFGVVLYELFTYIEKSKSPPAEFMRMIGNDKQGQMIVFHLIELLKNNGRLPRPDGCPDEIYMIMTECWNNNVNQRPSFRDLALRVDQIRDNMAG

Turning to `Cc1nn(CC(F)(F)F)cc1Nc1nccc(NCCCNC(=O)C2CCC2)n1`, the IC50 – broadly, the concentration at which inhibition is half-maximal – in [1] is greater than 10000 nM; in series [2], greater than 10000 nM; in series [4], 2870 nM; in series [5] it was greater than 10000 nM; in [7], greater than 10000 nM; in series [8], greater than 10000 nM. In addition, in series [3], the Kinetic_solubility was 174.6 µM. Also, in series [6], the Peff is 2.39 10^-6 cm/s. The % control in series [9] stood at 60%.
For `O=C(NCCCNc1ccnc(Nc2cccc(NC(=O)N3CCCC3)c2)n1)C1CCC1`, the concentration for half-maximal inhibition (IC50) is greater than 10000 nM in series [1]; 720 nM in series [10]; 769 nM in [4]; greater than 10000 nM in [5]; 481 nM in series [11]; greater than 10000 nM in series [7]. In addition, the IC50 is 2310 nM in [8], 325 nM in series [12], 161 nM in series [13] and 390 nM in [14]. For the same compound, in series [3], the Kinetic solubility is 169 µM. Moreover, in [6], the Peff is 8.24 10^-8cm/s. Also, in series [15], the % control stood at 56%.
With `NS(=O)(=O)c1ccc(CNc2ccnc(Nc3cccc(CN4CCOCC4)c3)n2)cc1`, the IC50 was greater than 10000 nM in series [1]; 276 nM in series [10]; 91 nM in series [17]; greater than 10000 nM in series [5]; greater than 10000 nM in series [18]; 2740 nM in series [19]. The IC50 in series [20] is greater than 10000 nM; in [7], greater than 10000 nM; in series [8] it was greater than 10000 nM; in [21], 5060 nM. In addition, the % control in series [16] was found to be 54%. In [3], this compound showed a Kinetic solubility of 176 µM. In addition, the Peff in [6] is 4.56 10^-7 cm/s.

The values above are taken from ChEMBL document CHEMBL5046221, “Identification of Pyrimidine-Based Lead Compounds for Understudied Kinases Implicated in Driving Neurodegeneration” (J Med Chem, 2022).
